Assay outcomes deposited in PubChem by several laboratories.
This is a sample that favours compounds with a hit; in the whole collection about 5% have one here.
Beta cell apopt: beta cell apoptosis inhibition | INS-1E cytokine-induced death, ATP luminescence, 48 h; percent of positive-control rescue, neutral wells zero | protection from apoptosis, % (no concentration beside the values) | hit rate 0.8% among 300,000;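 active = Every replicate reaches about 75%, or at least half do and their mean reaches it too, limit read from the data; inconclusive = At least half of replicates reach the limit but their mean does not; inactive = Under half of replicates reach the limit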;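 note: higher means more ATP so stronger rescue from cytokine killing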
CSC inhib: blocks cancer stem cells; cancer stem cell-like cells viability, luminescence; inhibition, % at 7.5 µM; hit rate 1.1% among 300,000; in the data active = inhibition above about 75%; inconclusive = no clear call, values can overlap the other calls; tested in HMLE shEcad cells
T cruzi inh: T. cruzi replication inhibition | T. cruzi beta-gal in NIH3T3, luminescence, 90 h | inhibition, % (test concentration not listed) | hit rate 1.4% among 300,000;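 active = mean inhibition across valid replicates above about 55%, limit read from the data; inconclusive = mean below that limit but half or more replicates reach it; inactive = mean below it, under half of replicates reach it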;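 note: signal also drops with host cell toxicity which is not excluded here; higher percent means less beta-gal luminescence so fewer parasites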
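System – NIH/3T3 host cells with β-galactosidase reporter T. cruzi · Doses – single 50 nL compound addition per well in DMSO · Reagent – 5000 T. cruzi trypomastigotes/well · Medium – Low-serum DMEM with 2% FBS · Timing – ≥90 h infection period, 3 h prior cell attachment · Evaluation – parasite load inhibition, % · Technique – GalScreen luminescence, 60 min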
UPR CHOP act: apoptotic UPR (CHOP) activation; CHO-CHOP luciferase reporter, luminescence; percent of tunicamycin response over DMSO baseline; hit rate 0.34% among 330,000; AID 449763; activation, % at 10 µM;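 active = at 10 µM dose, activation of 40% or more, normalized to positive control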
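System: CHO-CHOP luciferase reporter cell line | Buffer or medium: F12 medium containing 10% fetal bovine serum | Doses: One dose, 10 µM in 0.5% DMSO | Times: 6 h compound exposure at 37 °C after overnight seeding | Signal: Luciferase luminescence | Read-out: % activation vs tunicamycin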
Mdm2-MdmX inh: inhibitors of human Mdm2/MdmX interaction; O15151+Q00987; hit rate 3% among 330,000; inhibition, % at 8 µM; SaOS-2 split-luciferase Mdm2/MdmX complementation, luminescence;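 active = inhibition of at least 50% at 8 µM in the primary screen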
Target sequence (O15151 whole entry, looked up): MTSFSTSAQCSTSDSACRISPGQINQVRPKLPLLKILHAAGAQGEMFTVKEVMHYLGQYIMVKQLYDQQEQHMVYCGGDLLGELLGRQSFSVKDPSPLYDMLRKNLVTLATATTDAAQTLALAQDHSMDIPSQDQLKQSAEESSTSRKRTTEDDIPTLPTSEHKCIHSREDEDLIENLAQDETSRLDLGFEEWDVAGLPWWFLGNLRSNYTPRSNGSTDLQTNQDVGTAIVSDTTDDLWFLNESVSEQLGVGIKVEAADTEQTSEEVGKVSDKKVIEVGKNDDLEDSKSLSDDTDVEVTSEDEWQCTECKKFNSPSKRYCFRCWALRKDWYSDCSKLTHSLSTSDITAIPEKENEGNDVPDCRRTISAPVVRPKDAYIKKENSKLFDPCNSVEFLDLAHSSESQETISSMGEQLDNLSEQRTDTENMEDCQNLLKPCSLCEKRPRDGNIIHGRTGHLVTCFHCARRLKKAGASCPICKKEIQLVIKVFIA
Target sequence (Q00987 whole entry, looked up): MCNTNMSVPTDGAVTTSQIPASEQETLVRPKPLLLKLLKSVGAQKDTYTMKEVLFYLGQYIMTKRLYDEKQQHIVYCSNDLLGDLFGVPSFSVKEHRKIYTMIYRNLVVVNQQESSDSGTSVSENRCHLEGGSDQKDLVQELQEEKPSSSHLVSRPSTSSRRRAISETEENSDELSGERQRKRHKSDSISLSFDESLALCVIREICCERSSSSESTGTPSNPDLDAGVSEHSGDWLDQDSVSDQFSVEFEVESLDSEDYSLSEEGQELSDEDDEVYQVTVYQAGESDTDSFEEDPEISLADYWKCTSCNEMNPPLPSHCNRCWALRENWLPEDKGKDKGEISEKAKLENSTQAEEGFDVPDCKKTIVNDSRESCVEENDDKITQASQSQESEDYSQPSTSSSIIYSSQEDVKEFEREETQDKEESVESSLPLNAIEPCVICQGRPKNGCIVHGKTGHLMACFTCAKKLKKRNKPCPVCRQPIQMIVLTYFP
UPR XBP1 act: activators of adaptive arm of unfolded protein response (XBP1). CHO-XBP1 luciferase reporter, IRE1-XBP1 UPR activation, luminescence; percent of tunicamycin response, DMSO as zero. activation, % at 20 µM. hit rate 0.33% among 330,000. AID 463104;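 active = versus positive control, 20 µM dose yields 30% or more activation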
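assay system = CHO-XBP1 luciferase reporter cells | amount = 1000 cells/well | buffer or medium = F12 plus 10% FBS | compound dosing = single point, 20 µM final compound, 1% DMSO | incubation = 16-18 h cell attachment at 37 °C, then 6 h compound exposure | detection = Steady-Glo luminescence read | controls = tunicamycin 10 µg/mL and vehicle-only wells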
Each line names hits and unclear results; the compound was inactive in the other large screens.

CCc1ccc(C2CC(c3cccc(Cl)c3)n3nc(N)nc3N2)cc1 (centres undefined)	Beta cell apopt 105
Cc1nc(NC(=O)c2ccco2)sc1-c1csc(Nc2ccc(Cl)cc2)n1	CSC inhib 91
Cc1cccc(NC(=O)c2cc(-c3cc(C)cc(C)c3O)n[nH]2)c1	CSC inhib 76.2
Cc1cc(C)cc(NS(=O)(=O)c2ccc3[nH]cc(C(=O)NCc4ccco4)c(=O)c3c2)c1	CSC inhib 99.1
COc1ccc(-c2sc3cc(OC)c(OC)cc3c2C#CC2(O)CCCCC2)cc1	CSC inhib 125.1 (no result: T cruzi inh)
COc1cc(/C=N\NC(=O)c2ccc(Cn3cc(Br)c([N+](=O)[O-])n3)o2)cc(OC)c1O	none
CCC(C)Sc1cccc(-c2nc3ccc(C)cn3c2NCc2ccccc2)c1 (centres undefined)	Beta cell apopt inconclusive, CSC inhib 125
C/C(=N\NC(=O)CCc1ccccc1)C1C(=O)c2ccccc2C1=O	none
CCNC(=O)NC(=O)c1csc([N+](=O)[O-])c1	T cruzi inh 59
CCOC(=O)/C(=N\Nc1cccc(C(F)(F)F)c1)N(CCOC)CCOC	none
COc1ccc(-c2cc(C(=O)N3CCN(c4ccccc4)CC3)c3ccccc3n2)cc1	none
CC(C)C(=O)Nc1ncc(Cc2cccc(Cl)c2)s1	none
Cc1cccn2c(=O)c3cc(C(N)=S)c(=N)n(CCCN4CCOCC4)c3nc12	none
COc1ccc2[nH]c(C(=O)N/N=C/c3ccccc3OC)cc2c1	none
CCOC(=O)c1ccc(-c2ccc(/C=N/NC(=O)CN(c3ccccc3Cl)S(C)(=O)=O)o2)cc1	none
COc1cc(/C(C#N)=C/c2ccccc2)c([N+](=O)[O-])cc1OC	none
O=C(/C=C/c1ccco1)NCC1OCCc2ccccc21 (centres undefined)	Beta cell apopt 107.4, CSC inhib 111.3
COc1ccc(CC2(CO)CCN(Cc3nc(C(C)C)cs3)CC2)cc1	T cruzi inh 68
N#Cc1c(NC(=O)c2ccc(Cn3cc(Br)cn3)o2)sc2c1CCCCC2	CSC inhib 106
COc1ccc(N(CC(O)Cn2cnc3ccccc32)S(=O)(=O)c2ccc(C)cc2)cc1 (centres undefined)	none
CCC(=O)c1ccc(O)c(OC)c1	none
Cn1c(C(=O)NCc2cccnc2)cc2sc(Cl)cc21	T cruzi inh 60.6
CC(C)(C)N(Cc1ccccc1)C(=O)c1cc2ccccc2o1	CSC inhib 78.2
COc1ccc(NS(=O)(=O)c2ccc(N3CCCCC3)c(N)c2)cc1	Beta cell apopt 102 (no result: T cruzi inh)
O=C(Nc1ccncc1)c1cc(-c2cccc(Br)c2)nc2ccccc12	CSC inhib 106.1
CCCCCC(=O)Nc1ccc(C(=O)CN2C(=O)NC3(CCCCCC3)C2=O)cc1	none
COc1cc(NC(=O)c2ccnc(N)c2)cc(C(=O)Nc2cccc(C(F)(F)F)c2)c1	CSC inhib 97.1
CC(=O)C1=NN(c2ccccc2)C(c2cccs2)N1c1ccc(N(C)C)cc1 (centres undefined)	Beta cell apopt 103.1, T cruzi inh 54.5
CN(C)CCNC(=S)Nc1ccc(Br)cc1	none
CC(=O)Nc1ccc(S(=O)(=O)N(C)CC(=O)N/N=C/c2ccncc2)cc1	none
Cc1ccccc1Oc1cc(-n2ncc(Cl)c(Cl)c2=O)ncn1	Beta cell apopt 98.9, CSC inhib 107.8 (no result: T cruzi inh, UPR CHOP act, Mdm2-MdmX inh, UPR XBP1 act)
CC(C)(C)c1cc[n+](C2=C([O-])c3ccccc3C(=O)/C2=N\S(=O)(=O)c2cccs2)cc1	Beta cell apopt 107
CC(NC(=O)c1ccccc1F)C1CC1 (centres undefined)	none
CCCN1C(C)C(C(=O)OCC)=CN(Cc2cccc(I)c2)S1(=O)=O (centres undefined)	none (no result: Beta cell apopt, CSC inhib, T cruzi inh)
CNC(=S)Nc1ccc(C(N)=O)cc1	none
COc1ccc(CNC(=O)CN(Cc2ccccc2)S(=O)(=O)c2ccc(Cl)cc2)cc1	T cruzi inh 74
Clc1ccc(SCc2cc(N3CCOCC3)nc(-c3ccccn3)n2)cc1	Beta cell apopt 99, T cruzi inh 60
CC(=O)C1=C(O)C(=O)N(c2cccnc2)C1c1ccc(Cl)cc1 (centres undefined)	none
CC1(C)Cc2ccccc2C(CSc2ccccc2C(=O)O)=N1	CSC inhib 76.0
COC(=O)c1ccc(/C=C/c2c(-c3ccc(OC)cc3)oc3ccc(N4CCOCC4)cc23)cc1	CSC inhib 109
O=S(=O)(Nc1ccccc1N1CCOCC1)c1c(F)cc(F)cc1Br	none (no result: T cruzi inh)
CN(C)c1ccc(/C=C/C=C2/SC(=S)N(c3ccccc3)C2=O)cc1	CSC inhib 82.3
CNC(=O)CSc1nnc(C(C)C)n1C	none
CCOC(=O)/C(=N\Nc1ccccc1)c1csc(Nc2ccc(C)cc2)n1	T cruzi inh 59.5
C=CCn1c(SCC(=O)Nc2ccc(Br)cc2)nc(O)c(CC)c1=O	none
COc1ccc([C@H]2/C=C\CN(S(=O)(=O)c3ccc4ccccc4c3)[C@@H](C)C(=O)N2Cc2ccc(F)cc2)cc1	T cruzi inh 59
C/C(=N\NC(=O)c1c(Cl)cnn1C)c1cccc(NC(=O)c2ccc(C)cc2)c1	none
N#C/C(=C\c1ccc(O)c(O)c1)C(=O)NCCc1ccccc1	UPR CHOP act 222.6 (no result: T cruzi inh)
COc1ccc(-c2cc3nc(-c4ccccc4)cc(N4CCC(O)CC4)n3n2)cc1	none (no result: CSC inhib)
CCN(C[C@H]1N[C@@](Cc2ccccc2)(C(=O)OC)[C@H]2C(=O)N(Cc3ccccc3)C(=O)[C@@H]12)C(=O)Nc1ccc(F)cc1	none (no result: Beta cell apopt, CSC inhib, T cruzi inh)
O=C(Nc1nccs1)c1ccc(COc2ccccc2Cl)o1	CSC inhib 81
CCc1ccc(N=Nc2ccc(O)c3[nH]cnc23)cc1	CSC inhib 82.5 (no result: T cruzi inh)
COc1ccc(-c2c(-c3ccccc3OC)sc3ccccc23)cc1C=O	none (no result: T cruzi inh)
O=S(=O)(c1ccc(Br)cc1)N1CCCc2ccccc21	none
O=C(Nc1cccc(F)c1)C1CCCN(S(=O)(=O)c2cccc3cccnc23)C1 (centres undefined)	none
N#C/C(=C\c1c(F)cccc1Cl)c1nn(-c2ccccc2)c(-n2cccc2)c1C#N	CSC inhib 94
O=C(COCc1cc(-c2ccc3c(c2)OCO3)on1)N1CCN(c2cccc(C(F)(F)F)c2)CC1	CSC inhib 119
O=S(=O)(/N=C/c1ccccc1O)c1cccs1	none (no result: Beta cell apopt, CSC inhib)
OCCCCNCc1ccc(OCc2ccc(Cl)cc2)cc1	T cruzi inh 56.8 (no result: Beta cell apopt, CSC inhib)
Cc1ccc(S(=O)(=O)N2CCCN(S(=O)(=O)c3ccc4ccccc4c3)CC2)cc1	none
C/C(=N\NC(=O)c1cc(-c2cccc(OC(C)C)c2)nc2ccccc12)c1cccnc1	T cruzi inh 63.5
O=C(Nc1ccncc1)c1ccc(Cl)c(Cl)c1	T cruzi inh 62
FC(F)(F)c1cccc(Oc2nc(-c3ccccc3)nnc2C(F)(F)F)c1	none
CC(C)[C@H](NS(=O)(=O)c1ccccc1)C(=O)OCC(=O)NC(=O)NC1CCCCC1	none (no result: T cruzi inh)
Cc1ccc(NC(=O)C(=O)Nc2ccc(C)cn2)nc1	none
